Reference: ChEMBL document CHEMBL1134348, “Novel glucocorticoid antedrugs possessing a 17beta-(gamma-lactone) ring” (J Med Chem, 2001)

Key:
[1] = (§1) % stability in human plasma after 10 minutes.; type: ADME, organism-based; conditions: plasma, read-out: Stability
Procedure, shortened: (§2)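 Pooled heparinized plasma from 4 volunteers was incubated at 37 °C with test compound at a final concentration of 30 ug/mL, with DMSO-only controls. The reaction was stopped with 2 M citric acid at 10 and 60 min, with a zero-time sample. Supernatants were analysed by reversed-phase HPLC at 240 nm against an internal standard, in duplicate, and reported as % compound remaining.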

[2] = % stability in krebs buffer after 60 minutes.; type: physicochemical; conditions: for remaining at 1 h: Krebs buffer, read-out: Stability; for Stability: buffer, 1 h
Procedure, shortened: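 Test compound, at a final concentration of 30 ug/mL, was spiked into Krebs buffer at 37 °C for 60 min, then quenched with 2 M citric acid. Supernatant was analysed by reversed-phase HPLC with UV detection at 240 nm and an internal standard, in duplicate. The read-out was % compound remaining.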

[3] = (§3) % stability in human plasma after 60 minutes.; type: ADME, organism-based; conditions: plasma, read-out: Stability; procedure, shortened: as §2
[4] = target: T1, Glucocorticoid receptor (Rattus norvegicus) (UniProt P06536); experiment: Percentage reduction in thymus weight (248.99+/-23.19 mg) at 50 ug dose; type: functional
T1 sequence (whole entry): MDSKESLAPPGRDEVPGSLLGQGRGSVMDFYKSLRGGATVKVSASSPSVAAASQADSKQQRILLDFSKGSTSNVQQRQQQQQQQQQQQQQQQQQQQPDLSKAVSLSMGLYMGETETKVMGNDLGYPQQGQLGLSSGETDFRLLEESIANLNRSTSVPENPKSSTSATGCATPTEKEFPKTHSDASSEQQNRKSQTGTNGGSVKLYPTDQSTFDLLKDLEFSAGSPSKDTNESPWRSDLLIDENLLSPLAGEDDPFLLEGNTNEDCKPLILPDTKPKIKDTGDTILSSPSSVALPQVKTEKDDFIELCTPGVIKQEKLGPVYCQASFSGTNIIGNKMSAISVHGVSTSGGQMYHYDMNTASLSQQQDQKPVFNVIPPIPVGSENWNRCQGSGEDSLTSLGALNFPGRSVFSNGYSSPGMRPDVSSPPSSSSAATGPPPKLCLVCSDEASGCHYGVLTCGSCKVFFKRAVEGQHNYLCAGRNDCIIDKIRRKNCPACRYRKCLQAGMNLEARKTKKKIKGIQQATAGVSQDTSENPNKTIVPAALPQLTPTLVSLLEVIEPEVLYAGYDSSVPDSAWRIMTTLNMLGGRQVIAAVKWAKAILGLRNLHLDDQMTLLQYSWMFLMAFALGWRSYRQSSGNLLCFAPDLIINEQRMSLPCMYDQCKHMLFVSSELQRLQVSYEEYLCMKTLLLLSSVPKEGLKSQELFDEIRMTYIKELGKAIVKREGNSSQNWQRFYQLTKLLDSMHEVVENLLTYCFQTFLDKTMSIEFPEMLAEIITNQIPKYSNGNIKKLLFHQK

[5] = test system: Rattus norvegicus; experiment: Inhibition of rat ear edema as percentage change in mean weight (39.79+/-0.99 mg) from control group of 55.67+/-1.22 mg at 1.00 ug dose; type: functional
[6] = test system: Rattus norvegicus; experiment: Inhibition of rat ear edema as percentage change in mean weight (40.57+/-1.10 mg) from control group of 55.67+/-1.22 mg at 4.00 ug dose; type: functional
[7] = test system: Rattus norvegicus; experiment: Inhibition of rat ear edema as percentage change in mean weight (64.86+/-2.70 mg) from control group of 72.25+/-2.24 mg at 0.06 microg dose; type: functional
[8] = test system: Rattus norvegicus; experiment: Inhibition of rat ear edema as percentage change in mean weight (44.71+/-1.53 mg) from control group of 72.25+/-2.24 mg at 1.00 ug dose; type: functional
[9] = test system: Rattus norvegicus; experiment: Inhibition of rat ear edema as percentage change in mean weight (47.21+/-1.49 mg) from control group of 72.25+/-2.24 mg at 0.25 ug dose; type: functional
[10] = test system: Rattus norvegicus; experiment: Inhibition of rat ear edema as percentage change in mean weight (44.39+/-2.26 mg) from control group of 72.25+/-2.24 mg at 4.00 ug dose; type: functional
[11] = test system: Rattus norvegicus; experiment: Inhibition of rat ear edema as percentage change in mean weight (45.29+/-1.16 mg) from control group of 55.67+/-1.22 mg at 0.25 ug dose; type: functional
[12] = target: T2, Glucocorticoid receptor (Homo sapiens, UniProt P04150); experiment: Affinity for human glucocorticoid receptor
T2 sequence (P04150 whole entry): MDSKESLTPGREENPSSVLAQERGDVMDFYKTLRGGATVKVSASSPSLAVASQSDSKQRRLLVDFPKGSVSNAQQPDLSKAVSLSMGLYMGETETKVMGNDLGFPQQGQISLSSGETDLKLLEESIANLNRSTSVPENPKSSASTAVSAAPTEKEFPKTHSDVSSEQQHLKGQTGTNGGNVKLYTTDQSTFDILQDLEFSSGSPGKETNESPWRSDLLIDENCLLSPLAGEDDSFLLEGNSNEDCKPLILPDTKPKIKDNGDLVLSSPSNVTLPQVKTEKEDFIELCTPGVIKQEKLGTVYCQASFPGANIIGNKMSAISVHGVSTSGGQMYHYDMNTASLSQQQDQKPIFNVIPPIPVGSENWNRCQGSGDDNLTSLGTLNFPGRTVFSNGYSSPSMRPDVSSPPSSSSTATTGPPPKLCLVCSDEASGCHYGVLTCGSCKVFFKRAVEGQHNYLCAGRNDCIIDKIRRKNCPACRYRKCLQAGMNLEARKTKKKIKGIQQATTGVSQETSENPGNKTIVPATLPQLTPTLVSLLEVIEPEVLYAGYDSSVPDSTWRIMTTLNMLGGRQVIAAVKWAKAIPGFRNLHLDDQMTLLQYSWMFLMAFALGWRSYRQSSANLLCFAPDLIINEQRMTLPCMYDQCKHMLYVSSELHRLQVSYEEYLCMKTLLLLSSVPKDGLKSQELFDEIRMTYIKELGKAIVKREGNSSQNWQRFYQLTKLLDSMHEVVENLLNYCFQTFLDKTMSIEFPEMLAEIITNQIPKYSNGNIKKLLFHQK

[13] = test system: Rattus norvegicus; experiment: Inhibition of rat ear edema as percentage change in mean weight (55.94 +/- 3.31 mg) from control group of 72.25+/-2.24 mg at 6.25 ug dose; type: functional
[14] = test system: Rattus norvegicus; experiment: Inhibition of rat ear edema as percentage change in mean weight (71.65+/-2.81 mg) from control group of 72.25+/-2.24 mg at a 1.56 ug dose; type: functional
[15] = test system: Rattus norvegicus; experiment: Inhibition of rat ear edema as percentage change in mean weight (54.84 +/- 2.18 mg) from control group of 72.25+/-2.24 mg at 10.00 ug dose; type: functional
[16] = test system: Rattus norvegicus; experiment: Inhibition of rat ear edema as percentage change in mean weight (46.46+/-2.86 mg) from control group of 72.25+/-2.24 mg at 100 ug dose; type: functional
[17] = test system: Rattus norvegicus; experiment: Inhibition of rat ear edema as percentage change in mean weight (49.76+/-2.12 mg) from control group of 72.25+/-2.24 mg at 25.00 ug dose; type: functional
[18] = half life in human plasma.; type: ADME, organism-based
Procedure, shortened: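 Pooled heparinised plasma from 4 volunteers, stored at −20 °C; compound spiked to final 30 ug/mL at 37 °C. Half-life taken from additional time points in this incubation; reaction stopped with 2 M citric acid, samples frozen overnight and centrifuged. Supernatant analysed by reverse-phase HPLC with UV at 240 nm, internal standard dexamethasone or hydrocortisone; duplicates.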

[19] = species: Homo sapiens; experiment: as §1; type: ADME, organism-based; conditions: 10 min; procedure, shortened: as §2
[20] = species: Homo sapiens; experiment: as §3; type: ADME, organism-based; conditions: 1 h; procedure, shortened: as §2
[21] = test system: Rattus norvegicus; experiment: Inhibition of rat ear edema as percentage change in mean weight (47.85+/-1.09 mg) from control group of 55.67+/-1.22 mg at 6.25 ug dose
[22] = test system: Rattus norvegicus; experiment: Inhibition of rat ear edema as percentage change in mean weight (58.02+/-1.46 mg) from control group of 55.67+/-1.22 mg at 1.56 ug dose
[23] = test system: Rattus norvegicus; experiment: Inhibition of rat ear edema as percentage change in mean weight (43.03+/-1.19 mg) from control group of 55.67+/-1.22 mg at 100.00 ug dose
[24] = test system: Rattus norvegicus; experiment: Inhibition of rat ear edema as percentage change in mean weight (47.21+/-1.28 mg) from control group of 55.67+/-1.22 mg at 25.00 ug dose

CCC[C@@H]1O[C@@H]2CC3C4C[C@H](F)C5=CC(=O)C=C[C@]5(C)[C@@]4(F)[C@@H](O)C[C@]3(C)[C@]2(S[C@@H]2CCOC2=O)O1 (stereo partly drawn)
remaining at 10 min [1]: 19%
remaining at 1 h [2]: 100%
remaining at 1 h [3]: 7%

CCCC1O[C@@H]2C[C@H]3[C@@H]4CCC5=CC(=O)C=C[C@]5(C)[C@H]4[C@@H](O)C[C@]3(C)[C@]2(C(=O)CO)O1 (stereo partly drawn)
Reduction [4]: 48%

CC1(C)O[C@@H]2CC3C4C[C@H](F)C5=CC(=O)CC[C@]5(C)[C@@]4(F)[C@@H](O)C[C@]3(C)[C@]2(S[C@@H]2CCOC2=O)O1 (stereo partly drawn)
remaining at 10 min [1]: 28%
remaining at 1 h [2]: 92%
remaining at 1 h [3]: 0%

CCC(=O)O[C@]1(C(=O)SCF)[C@H](C)C[C@H]2[C@@H]3C[C@H](F)C4=CC(=O)C=C[C@]4(C)[C@@]3(F)[C@@H](O)C[C@@]21C [FLUTICASONE PROPIONATE]
Decrease [5]: 28.5%
Decrease [6]: 27.1%
Decrease [7]: 10.23%
Decrease [8]: 38.1%
Decrease [9]: 34.7%
Decrease [10]: 38.6%
Decrease [11]: 18.6%

CCC[C@@H]1O[C@@H]2CC3C4C[C@H](F)C5=CC(=O)CC[C@]5(C)[C@@]4(F)[C@@H](O)C[C@]3(C)[C@]2(S[C@@H]2CCOC2=O)O1 (stereo partly drawn)
IC50 [12]: 0.0064 µM
Decrease [13]: 22.6%
remaining at 10 min [1]: 19%
Decrease [14]: 0.83%
Decrease [15]: 24.1%
remaining at 1 h [2]: 91%
Decrease [16]: 35.7%
Decrease [17]: 31.1%
remaining at 1 h [3]: 0%
half-life [18]: 5 min

CCC[C@@H]1O[C@@H]2CC3C4C[C@H](F)C5=CC(=O)CC[C@]5(C)[C@@]4(F)[C@@H](O)C[C@]3(C)[C@]2(SC2COC(=O)C2)O1 (single isomer, unassigned; isomer B)
Stability [19]: 56%
remaining at 1 h [2]: 100%
Stability [20]: 0%

CC1(C)O[C@@H]2CC3C4C[C@H](F)C5=CC(=O)C=C[C@]5(C)[C@@]4(F)[C@@H](O)C[C@]3(C)[C@]2(CC2CCOC2=O)O1 (single isomer, unassigned; isomer B)
remaining at 10 min [1]: 100%
remaining at 1 h [2]: 100%
remaining at 1 h [3]: 99%

CC1(C)O[C@@H]2CC3C4C[C@H](F)C5=CC(=O)CC[C@]5(C)[C@@]4(F)[C@@H](O)C[C@]3(C)[C@]2(SC2CCOC2=O)O1 (stereo partly drawn)
remaining at 10 min [1]: 20%
remaining at 1 h [2]: 89%
remaining at 1 h [3]: 0%

CC1(C)O[C@@H]2CC3C4C[C@H](F)C5=CC(=O)C=C[C@]5(C)[C@@]4(F)[C@@H](O)C[C@]3(C)[C@]2(S[C@@H]2CCOC2=O)O1 (stereo partly drawn)
IC50 [12]: 0.0014 µM
remaining at 10 min [1]: 45%
Decrease [21]: 14%
Decrease [22]: 0%
Decrease [23]: 22.7%
remaining at 1 h [2]: 90%
Decrease [24]: 15.2%
remaining at 1 h [3]: 15%

CC1(C)O[C@@H]2CC3C4C[C@H](F)C5=CC(=O)C=C[C@]5(C)[C@@]4(F)[C@@H](O)C[C@]3(C)[C@]2(SC(CCO)C(=O)O)O1 (stereo partly drawn)
IC50 [12]: 0.289 µM

CCC[C@@H]1O[C@@H]2CC3C4C[C@H](F)C5=CC(=O)C=C[C@]5(C)[C@@]4(F)[C@@H](O)C[C@]3(C)[C@]2(SC2CCOC2=O)O1 (stereo partly drawn)
remaining at 10 min [1]: 0%
remaining at 1 h [2]: 77%
remaining at 1 h [3]: 0%

CCC[C@@H]1O[C@@H]2CC3C4C[C@H](F)C5=CC(=O)CC[C@]5(C)[C@@]4(F)[C@@H](O)C[C@]3(C)[C@]2(SC(CCO)C(=O)O)O1 (stereo partly drawn)
IC50 [12]: 0.4 µM

CC1=C(SC2CCOC2=O)[C@@]2(C)C[C@H](O)[C@@]3(F)C(CCC4=CC(=O)C=C[C@@]43C)C2C1 (single isomer, unassigned; isomer A)
Stability [19]: 53%
Stability [2]: 97%
Stability [20]: 13%

CC1=C(SC2CCOC2=O)[C@@]2(C)C[C@H](O)[C@@]3(F)C(CCC4=CC(=O)C=C[C@@]43C)C2C1 (single isomer, unassigned; isomer B)
Stability [19]: 17%
remaining at 1 h [2]: 98%
remaining at 1 h [3]: 8%

CCC[C@@H]1O[C@@H]2CC3C4C[C@H](F)C5=CC(=O)CC[C@]5(C)[C@@]4(F)[C@@H](O)C[C@]3(C)[C@]2(SC2COC(=O)C2)O1 (single isomer, unassigned; isomer A)
Stability [19]: 28%
Stability [2]: 99%
Stability [20]: 19%

CCC[C@@H]1O[C@@H]2CC3C4C[C@H](F)C5=CC(=O)CC[C@]5(C)[C@@]4(F)[C@@H](O)C[C@]3(C)[C@]2(S[C@H]2CCOC2=O)O1 (stereo partly drawn)
remaining at 10 min [1]: 0%
remaining at 1 h [2]: 82%
remaining at 1 h [3]: 0%

CCC[C@@H]1O[C@@H]2CC3C4C[C@H](F)C5=CC(=O)CC[C@]5(C)[C@@]4(F)[C@@H](O)C[C@]3(C)[C@]2(SCC2CCOC2=O)O1 (stereo partly drawn)
remaining at 10 min [1]: 100%
remaining at 1 h [2]: 100%
remaining at 1 h [3]: 100%
half-life [18]: > 240 min

CC1(C)O[C@@H]2CC3C4C[C@H](F)C5=CC(=O)C=C[C@]5(C)[C@@]4(F)[C@@H](O)C[C@]3(C)[C@]2(CC2CCOC2=O)O1 (single isomer, unassigned; isomer A)
Stability [20]: 100%
